{"source": "paper PMC6097486", "about": "(International Journal of Biological Sciences, 2018)", "key": {"NSCLC": {"system": "NSCLC", "conditions": "ref [7]-[9]; cited from earlier work"}, "[1]": {"conditions": "ref [10]; cited from earlier work"}, "FGFR1": {"system": "FGFR1", "experiment": "Competitive elution of phage clones by FGF2", "format": "binding", "conditions": "2 µg/ml FGF2, RT 1 h, 450 nm", "in_short": "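Phage clones (2 × 10^11 pfu/well) and control vcsM13 phage incubated on FGFR1 at RT for 1 h. Competitive elution with FGF2 (2 µg/ml) at RT for 1 h. Detection with anti-M13 mAb (37°C, 1 h), then goat anti-mouse IgG-HRP (37°C, 30 min) and TMB substrate. Absorbance read at 450 nm.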"}, "CAM": {"system": "CAM", "experiment": "Chick chorioallantoic membrane", "format": "in vivo", "conditions": "FGF2 10 ng/ml alone, 24 h", "in_short": "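Test peptide applied with FGF2 (10 ng/ml) onto the CAM surface on day 8 of egg incubation. Incubation continued for 24 h, then the CAM surface was photographed to assess angiogenesis.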"}, "[2]": {"system": "FGFR1-ERK1/2 MAPK signaling pathway", "experiment": "FGFR1-ERK1/2 MAPK signaling activation by FGF2", "format": "cell-based, human", "conditions": "stimulation with FGF2; A549 and NCI-H460 cells", "in_short": "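A549 and NCI-H460 cells (FGFR1-high human NSCLC) grown in DMEM/high glucose with 10% FBS at 37°C, 5% CO₂. Treatment 2 h; FGFR1 inhibitor PD173074 (100 nM) as positive control. Lysate protein (30 µg) run on 10% SDS-PAGE, transferred to PVDF, blocked in 8% nonfat milk/TBST. Probed for pFGFR1 and pERK1/2 (1:1000), normalised to β-actin.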"}, "A549 cells": {"system": "A549 cells", "experiment": "Tube formation assay on matrigel, A549 cells", "format": "cell-based, human", "conditions": "FGF2 10 ng/ml alone, 6 h, versus control (###P < 0.001)"}, "[3]": {"experiment": "Gross toxicity and body weight in A549 xenograft nude mice", "format": "in vivo, BALB/cA nude mice", "conditions": "5 mg/kg/day i.p., 28 days", "in_short": "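Female athymic nu/nu BALB/cA mice, 7 weeks old, SPF housing, received subcutaneous A549 cells (2 × 10^6 cells in 200 μL saline, mixed 1:1 with matrigel) into upper and lower back. Two days later, test compound in saline was given i.p. for 28 days; controls got the same volume of saline. Body weight was recorded weekly.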"}, "human FGFR1 protein": {"target": "T1, human FGFR1 protein (human, UniProt P11362 22-376)", "T1 sequence (looked up)": "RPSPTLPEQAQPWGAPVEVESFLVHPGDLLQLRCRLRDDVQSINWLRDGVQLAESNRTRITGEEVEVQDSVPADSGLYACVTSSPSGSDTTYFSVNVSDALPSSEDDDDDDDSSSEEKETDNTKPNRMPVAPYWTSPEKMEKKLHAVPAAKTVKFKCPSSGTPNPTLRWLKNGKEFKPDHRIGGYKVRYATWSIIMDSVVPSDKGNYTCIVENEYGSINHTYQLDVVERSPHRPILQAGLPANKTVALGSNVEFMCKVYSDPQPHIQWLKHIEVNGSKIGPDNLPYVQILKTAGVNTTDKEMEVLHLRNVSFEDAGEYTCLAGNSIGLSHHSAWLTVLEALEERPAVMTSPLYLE", "experiment": "SPR"}}, "note": "Where no end group is shown, it is not given here.", "data": [{"molecule": "COc1cc(OC)cc(-c2cc3cnc(N)nc3nc2NC(=O)NC(C)(C)C)c1", "note": "[PD166866]", "values": [{"measurement": "growth of NSCLC", "setting": "NSCLC", "value": "suppress the growth of NSCLC"}]}, {"molecule": "CCN(CC)CCCCNc1ncc2cc(-c3cc(OC)cc(OC)c3)c(NC(=O)NC(C)(C)C)nc2n1", "note": "[PD173074]", "values": [{"measurement": "toxicity / clinical progress", "setting": "[1]", "value": "failed to enter phase II clinical trials due to their high toxicities"}, {"measurement": "growth of NSCLC", "setting": "NSCLC", "value": "suppress the growth of NSCLC"}]}, {"molecule": "Cc1c[nH]c(/C=C2\\C(=O)Nc3ccccc32)c1CCC(=O)O", "note": "[SU5402]", "values": [{"measurement": "toxicity / clinical progress", "setting": "[1]", "value": "failed to enter phase II clinical trials due to their high toxicities"}, {"measurement": "growth of NSCLC", "setting": "NSCLC", "value": "suppress the growth of NSCLC"}]}, {"molecule": "FGF2: Specific ligand of FGFR1 (PeproTech)", "values": [{"measurement": "elution efficiency for the phage clones", "setting": "FGFR1", "value": "high elution efficiency"}, {"measurement": "angiogenesis", "setting": "CAM", "value": "significantly induce angiogenesis"}, {"measurement": "activation of FGFR1-ERK1/2 MAPK signaling pathway", "setting": "[2]", "value": "evident"}, {"measurement": "tube formation", "setting": "A549 cells", "value": "significantly induce tube formation"}]}, {"molecule": "FHDAWPNLSKSS [R1-P2]", "values": [{"measurement": "toxicity observed", "setting": "[3]; n = 5", "value": "no remarkable toxicity observed"}, {"measurement": "abnormal gross phenotypes including weight loss", "setting": "[3]; n = 5, body weight recorded weekly", "value": "no signs of abnormal gross phenotypes including weight loss"}]}, {"molecule": "FHDAWPNLSKSS", "note": "[peptide R1-P2]", "values": [{"measurement": "Kd", "setting": "human FGFR1 protein", "value": "~154", "unit": "nM"}]}]}
